Assay [1] has as its target Glutathione hydrolase 1 proenzyme (Homo sapiens) (UniProt P19440). Description: Inhibition of hydrolytic activity of human GGT using 7-(N-gamma-glutamylamino)-4-methylcoumarin as substrate assessed as release of AMC at 1 mM after 10 mins by fluorescence assay. The procedure, abridged:
(§1)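 Human GGT (HC-GTP, BSA-stabilised, used unpurified). Enzyme added to preincubated inhibitor plus 4.0 μM γ-Glu-AMC (final; Km 12.6 μM) in 100 mM sodium succinate pH 5.5, 25°C, no acceptor. AMC fluorescence (ex 350/em 440 nm) read continuously 10 min against AMC calibration; first-order fit of progress curves gives kobs; kon derived as kobs = kon[I]/(1+[S]/Km).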

Assay [2] concerns Escherichia coli. The experiment in a line: Inhibition of hydrolytic activity of Escherichia coli GGT using 7-(N-gamma-glutamylamino)-4-methylcoumarin as substrate assessed as release of AMC after 10 mins by fluorescence assay.
Assay [3] has as its target Glutathione hydrolase 1 proenzyme (Homo sapiens) (UniProt P19440). The experiment in a line: Inhibition of hydrolytic activity of human GGT using 7-(N-gamma-glutamylamino)-4-methylcoumarin as substrate assessed as release of AMC after 10 mins by fluorescence assay. In outline: as §1
For assay [4], the system named is Escherichia coli. Description: Inhibition of hydrolytic activity of Escherichia coli GGT using 7-(N-gamma-glutamylamino)-4-methylcoumarin as substrate assessed as release of AMC at 1 mM after 10 mins by fluorescence assay. The procedure, abridged:
(§2)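 E. coli enzyme purified from periplasmic fraction of recombinant E. coli K-12 (SH642). Time-dependent inactivation, pseudo-first-order: enzyme added to preincubated inhibitor plus 0.2 μM γ-Glu-AMC (final; equals Km) in 100 mM sodium succinate pH 5.5, 25°C, no acceptor substrate. AMC release (ex 350/em 440 nm) followed continuously 10 min; progress curves fit first-order for kobs; kon from kobs = kon[I]/(1+[S]/Km).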

In assay [5] the test system is Escherichia coli. The experiment in a line: Inhibition of hydrolytic activity of Escherichia coli GGT using 7-(N-gamma-glutamylamino)-4-methylcoumarin as substrate assessed as release of AMC at 1 mM by fluorescence assay. The conditions noted are these: TDE = time-dependent effect. In outline: as §2
For assay [6], the target named is Glutathione hydrolase 1 proenzyme (Homo sapiens) (UniProt P19440). Description: Ratio of acivicin to compound for hydrolytic activity of human GGT.
Assay [7] has the same target. Description: Irreversible inhibition of hydrolytic activity of human GGT using 7-(N-gamma-glutamylamino)-4-methylcoumarin as substrate assessed as release of AMC at 1 mM after 10 mins by fluorescence assay. In outline:
as §1

Assay [8] has as its system Escherichia coli. Description: Binding affinity to Cys-Gly binding site of Escherichia coli GGT by ion-spray mass spectroscopy analysis.
For assay [9], the target named is Glutathione hydrolase 1 proenzyme (Homo sapiens) (UniProt P19440). Description: Inhibition of hydrolytic activity of human GGT using 7-(N-gamma-glutamylamino)-4-methylcoumarin as substrate assessed as release of AMC by fluorescence assay. The conditions noted are these: TDE = time-dependent effect. In outline: as §1
Assay [10] concerns Escherichia coli. Description: Inhibition of hydrolytic activity of Escherichia coli GGT using 7-(N-gamma-glutamylamino)-4-methylcoumarin as substrate assessed as release of AMC at 1.5 mM after 10 mins by fluorescence assay. The procedure, abridged:
as §2

Calls of active or inactive are those of the source. The rule behind the calls is not given here. Some results are limits rather than exact numbers.

Glutathione hydrolase 1 proenzyme (Homo sapiens), sequence (P19440 1-380 limits assumed): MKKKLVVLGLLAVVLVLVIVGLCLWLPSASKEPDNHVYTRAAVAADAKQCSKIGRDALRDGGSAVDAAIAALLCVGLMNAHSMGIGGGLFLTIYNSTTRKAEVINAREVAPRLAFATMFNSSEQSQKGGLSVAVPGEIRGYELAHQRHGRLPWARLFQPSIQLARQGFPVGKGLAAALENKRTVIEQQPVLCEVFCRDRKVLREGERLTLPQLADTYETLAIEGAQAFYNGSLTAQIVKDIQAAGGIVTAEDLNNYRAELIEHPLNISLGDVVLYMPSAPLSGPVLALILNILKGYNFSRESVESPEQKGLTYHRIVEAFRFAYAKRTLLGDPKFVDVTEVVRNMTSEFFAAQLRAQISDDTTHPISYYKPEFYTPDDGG
Glutathione hydrolase 1 proenzyme (Homo sapiens), sequence (P19440 381-569 limits assumed): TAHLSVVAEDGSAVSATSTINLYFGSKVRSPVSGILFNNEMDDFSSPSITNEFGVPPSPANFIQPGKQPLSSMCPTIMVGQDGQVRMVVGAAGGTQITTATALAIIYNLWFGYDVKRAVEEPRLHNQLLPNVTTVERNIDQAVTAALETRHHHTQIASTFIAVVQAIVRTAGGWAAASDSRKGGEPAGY

With `CCCC[C@H](O[P@](=O)(CCC(N)C(=O)O)Oc1ccccc1)C(=O)NCC(=O)O` (stereo partly drawn), the inhibition result in assay [1] was “inactive”. The K in the assay on Escherichia coli [2] came to 1.7 M⁻¹ s⁻¹.
`N[C@H](C(=O)O)[C@@H]1CC(Cl)=NO1`: the K amounted to 0.4 M⁻¹ s⁻¹ in assay [3] and 4200 M⁻¹ s⁻¹ in the assay on Escherichia coli [2].
As to `CCC(OP(=O)(CCC(N)C(=O)O)Oc1ccccc1)C(=O)NCC(=O)O` (mixture of isomers), the figures for the K (in assay [3]; in the assay on Escherichia coli [2]) were 75 M⁻¹ s⁻¹ and 80 M⁻¹ s⁻¹, respectively.
As for `CCCC[C@@H](O[P@@](=O)(CCC(N)C(=O)O)Oc1ccccc1)C(=O)NCC(=O)O` (mixture of isomers), the inhibition entry (in assay [1]; in the assay with Escherichia coli [4]) was “inactive” in each case.
As for `CCCC[C@@H](O[P@](=O)(CCC(N)C(=O)O)Oc1ccccc1)C(=O)NCC(=O)O` (mixture of isomers), the inhibition result in [1] is “inactive”. In addition, in the assay with Escherichia coli [2], the K stood at 1.3 M⁻¹ s⁻¹.
Consider `CCCC[C@H](O[P@@](=O)(CCC(N)C(=O)O)Oc1ccccc1)C(=O)NCC(=O)O` (mixture of isomers), for which the inhibition entry in the assay with Escherichia coli [5] is “tde”. The results for the K (in assay [3]; in the assay with Escherichia coli [2]) were 63.2 M⁻¹ s⁻¹ and 50.7 M⁻¹ s⁻¹, respectively.
As to `CCCC[C@H](O[P@@](=O)(CCC(N)C(=O)O)Oc1ccccc1)C(=O)OC` (mixture of isomers), in assay [1], the inhibition entry is “inactive”. Also, the inhibition result with Escherichia coli [5] is “tde”. Moreover, the K in the assay with Escherichia coli [2] is 8.83 M⁻¹ s⁻¹.
Consider `CC[C@H](O[P@@](=O)(CCC(N)C(=O)O)Oc1ccccc1)C(=O)NCC(=O)O` (mixture of isomers), for which the Ratio in assay [6] was greater than 360. For the same compound, the inhibition result in [7] was “Active”. Further, in the assay on Escherichia coli [8], the result was Active. In addition, the inhibition result with Escherichia coli [5] is “tde”. Also, the K in [3] is 145 M⁻¹ s⁻¹; with Escherichia coli [2], 109 M⁻¹ s⁻¹.
Take `CC[C@H](O[P@](=O)(CCC(N)C(=O)O)OC)C(=O)NCC(=O)O` (mixture of isomers): the inhibition result (in assay [1]; in the assay on Escherichia coli [4]) was “inactive” throughout.
For `NC(CCP(=O)(OCC(=O)NCC(=O)O)Oc1ccccc1)C(=O)O` (mixture of isomers), the K in assay [3] came out at 44.5 M⁻¹ s⁻¹; in the assay on Escherichia coli [2] it was 80.6 M⁻¹ s⁻¹.
Consider `NC(CC[P@@](=O)(Oc1ccccc1)O[C@@H](CCl)C(=O)NCC(=O)O)C(=O)O` (mixture of isomers), for which the inhibition entry in the assay with Escherichia coli [5] is “tde”. In addition, the K in assay [3] is 40.3 M⁻¹ s⁻¹; in the assay on Escherichia coli [2], 188 M⁻¹ s⁻¹.
Taken in the same sequence, the figures for `NC(CC[P@@](=O)(Oc1ccccc1)O[C@@H](CI)C(=O)NCC(=O)O)C(=O)O` (mixture of isomers) were “tde”, 43.6 M⁻¹ s⁻¹ and 98.4 M⁻¹ s⁻¹.
For `NC(CC[P@@](=O)(Oc1ccccc1)O[C@@H](Cc1ccccc1)C(=O)NCC(=O)O)C(=O)O` (mixture of isomers), in that order: “tde”, 4.44 M⁻¹ s⁻¹ and 389 M⁻¹ s⁻¹.
As to `N[C@@H](CCP(=O)(CCC(=O)NCC(=O)O)Oc1ccccc1)C(=O)O` (mixture of isomers), in assay [9], the inhibition entry was “tde”. In addition, in assay [3], the K stood at 1.35 M⁻¹ s⁻¹. In addition, the inhibition entry in the assay with Escherichia coli [10] was “inactive”.

Source of the values: ChEMBL document CHEMBL3102799, “Glutathione-analogous peptidyl phosphorus esters as mechanism-based inhibitors of γ-glutamyl transpeptidase for probing cysteinyl-glycine binding site” (Bioorg Med Chem, 2014).
